In assay [1] the target is Protein farnesyltransferase subunit beta (Homo sapiens) (UniProt P49356). Briefly: Activity at FTase assessed as formation of farnesylated peptide after 60 mins by HPLC. The method, boiled down: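 Peptide (3 μM) with 9 μM FPP and recombinant mammalian FTase (0.05 μM), incubated 60 min. HPLC scored conversion to farnesylated peptide: complete; nearly complete; 25% to 50%; less than 25%; no product.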

Assay [2] has the same target. Briefly: Ratio of kcat to km for FTase in presence of farnesyl diphosphate. In short, it runs like this: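 Steady-state kinetics at saturating FPP (10 μM), 0.2-10 μM dansyl peptide, 20-100 nM FTase (at least 5-fold below peptide). Buffer: 50 mM HEPPSO pH 7.8, 5 mM TCEP, 5 mM MgCl2, 25 °C. Peptide preincubated 20 min in buffer, then FTase and FPP added. Fluorescence (ex 340, em 520 nm) followed over time and converted to kcat/KM.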

For assay [3] the target is unchanged. As to the kind of experiment: Substrate activity for FTase assessed as increase in fluorescence by spectrofluorimetry in presence of farnesyl diphosphate relative to DnGCVLS. On the set-up: concentration or dose not given beside the values.

We go through five compounds from ChEMBL document CHEMBL1153232, “Synthesis and screening of a CaaL peptide library versus FTase reveals a surprising number of substrates” (Bioorg Med Chem Lett, 2010).

The structures appear in SMILES notation. Calls of active or inactive are those of the source. The rule behind the calls is not given here. Peptide text beside a SMILES is read from it. * marks the point of attachment. Dansyl = CN(C)c1cccc2c(S(=O)(=O)*)cccc12

Sequence of Protein farnesyltransferase subunit beta (Homo sapiens) (P49356 whole entry): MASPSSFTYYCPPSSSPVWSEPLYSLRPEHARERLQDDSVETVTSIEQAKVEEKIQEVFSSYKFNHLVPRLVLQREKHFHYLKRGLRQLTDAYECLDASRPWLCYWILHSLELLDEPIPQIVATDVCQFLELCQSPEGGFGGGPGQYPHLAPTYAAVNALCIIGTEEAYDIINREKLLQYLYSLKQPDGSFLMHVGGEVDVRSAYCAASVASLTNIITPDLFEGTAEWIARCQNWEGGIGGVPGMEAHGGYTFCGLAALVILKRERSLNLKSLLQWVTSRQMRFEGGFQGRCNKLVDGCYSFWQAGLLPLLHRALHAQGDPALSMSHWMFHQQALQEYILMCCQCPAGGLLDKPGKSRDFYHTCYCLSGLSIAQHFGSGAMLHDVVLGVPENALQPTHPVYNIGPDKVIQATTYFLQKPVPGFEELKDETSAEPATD

As for `CC(C)C[C@H](NC(=O)[C@@H](NC(=O)[C@H](CS)NC(=O)[C@H](CS)NC(=O)CNS(=O)(=O)c1cccc2c(N(C)C)cccc12)C(C)C)C(=O)O` (Dansyl-GCCVL-OH), the result in assay [1] was Active. The Ratio in assay [2] came to 7 mM⁻¹ s⁻¹. In addition, the Activity in assay [3] worked out at 11%.

For the compound `CC[C@H](C)[C@H](NC(=O)[C@H](CS)NC(=O)CNS(=O)(=O)c1cccc2c(N(C)C)cccc12)C(=O)N[C@H](C(=O)N[C@@H](CC(C)C)C(=O)O)[C@@H](C)CC` (Dansyl-GCIIL-OH), the result in assay [1] was Active. Besides, the Ratio in assay [2] was determined as 43 mM⁻¹ s⁻¹. The Activity in assay [3] amounted to 101%.

With `CC[C@H](C)[C@H](NC(=O)[C@H](CC(N)=O)NC(=O)[C@H](CS)NC(=O)CNS(=O)(=O)c1cccc2c(N(C)C)cccc12)C(=O)N[C@@H](CC(C)C)C(=O)O` (Dansyl-GCNIL-OH), in assay [1], the result was Active. Also, the Ratio in assay [2] worked out at 12 mM⁻¹ s⁻¹. Moreover, the Activity in assay [3] was 22%.

As for `CC[C@H](C)[C@H](NC(=O)[C@H](CO)NC(=O)[C@H](CS)NC(=O)CNS(=O)(=O)c1cccc2c(N(C)C)cccc12)C(=O)N[C@@H](CC(C)C)C(=O)O` (Dansyl-GCSIL-OH), the outcome in assay [1] was Active. Besides, the Ratio in assay [2] came out at 5 mM⁻¹ s⁻¹. Also, in assay [3], the Activity amounted to 18%.

As for `CC[C@H](C)[C@H](NC(=O)[C@@H](NC(=O)[C@H](CS)NC(=O)CNS(=O)(=O)c1cccc2c(N(C)C)cccc12)[C@@H](C)O)C(=O)N[C@@H](CC(C)C)C(=O)O` (Dansyl-GCTIL-OH), the outcome in assay [1] was Active. The Ratio in assay [2] was determined as 33 mM⁻¹ s⁻¹. Moreover, the Activity in assay [3] is 45%.
